A selection: hits, their analogues and other compounds. The true share with any hit is near 12%.
bCat nuc transl: modulators of beta-catenin nuclear translocation, primary screen, imaging, HeLa cells, immunofluorescence, high-content | nuclear translocation activity, % at 5 µM | actives 0.3% (n = 190,000);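 active means nuclear translocation activity above 50% at 5 µM, with a well cell count of 50 or more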;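 further: per-cell ratio of nuclear to cytoplasmic median beta-catenin stain intensity; plate controls were DMSO negative control for no effect and GSK-3 inhibitor IX positive control for full effect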
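System: Human HeLa cells, endogenous beta-catenin | Compound dosing: 5 µM primary, 0.02–20 µM confirmation | Timing: 24 h compound exposure at 37°C, 5% CO2 | Measured by: Fluorescence imaging of beta-catenin antibody stain plus DAPI | Read-out basis: % activation of per-cell nuclear versus cytoplasmic median beta-catenin signal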
MT stabilizer: microtubule stabilizers in HeLa cells, primary screen, imaging, high-content imaging | HeLa tubulin immunostaining HCS, 24 h; share of cells brighter than vehicle mean+2SD | % tubulin-high responders, % at 10 µM | actives 0.83% (n = 200,000) | AID 2205, 2009;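 active means plate Z-score above 3 for both tubulin-high and condensed-nucleus cell shares, with cell loss under 80%, at 10 µM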;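 further: anti alpha tubulin signal scored within the nucleus-defined area of each cell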
Lmaj promast: Leishmania major promastigote growth inhibition, primary screen; Leishmania major promastigotes, resazurin fluorescence viability; inhibition, % at 10 µM; actives 9% (n = 200,000); AID 1063, 2008; in the data active means inhibition above about 50%;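 further: promastigotes grown with compound for 44 hours at 28 °C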
Dynein transport: inhibitors of GR-EGFP nuclear translocation, primary screen, dynein cargo transport inhibitor project, imaging, high-content, 3617.4 mouse cells; test concentration mostly 20 µM; stimulated with dexamethasone, 1 µM; active compounds read low; z-score, hits read low; actives 0.47% (n = 220,000); AID 1381, 2008;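 active means plate z-score of nuclear minus cytoplasmic receptor signal below a set negative limit, without overly bright fluorescence or cell loss, cut at about -3.5 in these data, passing the limit was not always enough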;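 further: z-score of nuclear minus cytoplasmic ring GR-EGFP intensity difference per well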
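Also added: dexamethasone, 1.0 µM final. Medium: tet-free, stripped-serum medium. Detection: fixed, Hoechst-stained cells imaged at 10x for EGFP. Read-out: nuclear-to-cytoplasmic GR-EGFP distribution per well. Times: induction 48 h, compound 1 h, agonist 30 min.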
Autophagy HCS: autophagy modulators in MEF cells, primary screen, imaging, high-content, MEF GFP-LC3. MEF GFP-LC3 puncta imaging; test concentration mostly 10 µM. actives 0.98% (n = 190,000). calls only at 10 µM (by protocol). AID 463193, 2010;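 active means percentage of spot-positive cells more than 3 SD above its plate mean, without a fluorescence outlier flag or 80% toxicity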;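 further: spot-positive cell cutoff set from DMSO-treated cells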
CHOP inh: inhibitors of CHOP promoter induction, primary screen, cell-based, unfolded protein response, luciferase reporter. inhibition, % at 10 µM. CHO-K1 CHOP-promoter luciferase, tunicamycin-induced, 15-18 h. actives 3.8% (n = 220,000);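 active means compounds that reduced the stress-induced luciferase reporter signal by more than about 70% of percent inhibition, limit read from the data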;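 further: 0% = tunicamycin plus vehicle and 100% = wells without tunicamycin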
Starred values were filed as active, the others as inactive; i = inactive; . = no result given; + = active, no number.

SMILES | bCat nuc transl | MT stabilizer | Lmaj promast | Dynein transport | Autophagy HCS | CHOP inh
CCOc1cc(CN2CCCC(CNC(=O)c3ccc(F)cc3)C2)ccc1OC (centres undefined) | 2 | . | . | -0.34 | . | 14
O=C(O)c1ccccc1C(=O)NCC(O)COc1ccc(Cl)cc1 (centres undefined) | -1 | . | . | 0.4 | . | -11
CN1CCN(c2ccc(NC(=O)c3cccc(OCc4ccccc4)c3)cc2)CC1 | -1 | 3 | 100* | -1.1 | + | 29
COc1ccccc1C1CC(=O)Nc2cc3c(cc21)OCCO3 (centres undefined) | -3 | 13 | 12 | 1.1 | + | .
O=C(Nc1ccccc1)Nc1nc(-c2ccccc2)cs1 | -4 | . | . | 0.011 | . | -6
O=C(Nc1ccc(S(=O)(=O)N2CCCCC2)cc1)C1CCCN(C(=O)c2ccc(Cl)cc2)C1 (centres undefined) | 1 | 2 | 56* | -0.13 | i | 41
COc1ccc([N+](=O)[O-])cc1/C=N/NC(=O)CNC(=O)c1cccc(F)c1 | 0 | 2 | 98* | -0.15 | i | 29
CCOC(=O)c1[nH]c(C(=O)O)c(OC(=O)CC)c1C | -4 | . | . | 0.8 | . | 10
CCC(C)(C)n1nnnc1C(C(C)C)N(Cc1cccnc1)Cc1ccco1 (centres undefined) | 0 | 1 | 45 | -0.58 | i | -18
CCOC(=O)C[N+](C)(C)CCOC1CC2CCC1(C)C2(C)C (centres undefined) | 2 | 1 | -6 | -0.021 | i | -9
COC(=O)c1ccc(NC(=O)CN2CCN(c3ccc(Cl)cc3)CC2)cc1 | 1 | 3 | -4 | -0.062 | + | 15
COc1ccc(OC)c(NC(=O)C2C3CCC(O3)C2C(=O)O)c1 (centres undefined) | 1 | 3 | -6 | -0.5 | i | 5
COc1ccc(CCN(C)C(=O)C2CCN(Cc3ccccc3)CC2)cc1OC | 0 | 1 | -5 | -1.1 | i | 1
CCC(C)N(CC(=O)Nc1cccc(C)c1C)C(=O)CCl (centres undefined) | 7 | 18 | 64* | -3.3 | + | -35
CCOc1ccccc1C(=O)N1CCCCC1C (centres undefined) | . | 2 | -1 | -0.73 | i | 41
CCS(=O)(=O)Nc1ccc(C2=NN(C(=O)c3ccco3)C(c3cccc(F)c3)C2)cc1 (centres undefined) | 1 | 4 | 35 | 2.2 | i | 11
NS(=O)(=O)c1ccc(CCNc2ncnc3c2c(-c2ccccc2)cn3-c2ccc(F)cc2)cc1 | -4 | 1 | -4 | -0.027 | i | 75*
CCOc1cc(/C=C(/NC(C)=O)C(=O)O)cc(Cl)c1OCc1ccc(Br)cc1 | 0 | . | . | -1 | . | 2
COc1cccc(-c2cc(C(=O)Nc3c(C)nn(Cc4ccccc4)c3C)no2)c1 | . | 1 | 28 | 0.25 | i | 30
CC(=O)Nc1ccc(S(=O)(=O)N2C(=O)c3cccc4cccc2c34)cc1 | 2 | . | . | 0.44 | . | 22
COc1ccc(-n2c(Cc3cccn3C)nnc2SCC(=O)NCc2ccccc2Cl)cc1 | 0 | 4 | 1 | 1.2 | + | 3
Cc1cccc(OCC(=O)Nc2ccccc2-c2ccccc2)c1 | . | 2 | -1 | -0.39 | i | 85*
COc1cc(/C=N/n2nnnc2Nc2ccccc2)cc(OC)c1OC | 0 | 3 | 10 | -0.28 | i | -5
COc1ccccc1-c1cc2nc(C)cc(C)n2n1 | 5 | . | . | 0.96 | . | -28
Nc1ccc(N2CCN(c3ccc(Cl)c(Cl)c3)CC2)cc1 | 2 | 5 | 98* | 1.6 | + | 17
SMILES | bCat nuc transl | MT stabilizer | Lmaj promast | Dynein transport | Autophagy HCS | CHOP inh
CCC1=C(OC(=O)N(CC)CC)N2C(=O)OC(=NCC3CC3)[C@]2(Cc2ccccc2)[C@H]2C1=CC[C@H]1C(=O)NC(=O)[C@H]12 | -2 | . | . | 2.3 | . | -7
Cc1sc(NC(=O)C2C3CCC(C3)C2C(=O)O)c(C(N)=O)c1-c1ccc(C(C)(C)C)cc1 (centres undefined) | . | 4 | 57* | 0.91 | i | 26
O=C(N/N=C/c1cccs1)c1cc(-c2ccc3ccccc3c2)n[nH]1 | 0 | 7 | 0 | -0.27 | i | 69
COc1ccc(CN(C(=O)CN2C(=O)COc3ccccc32)C2CCCC2)c(OC)c1 | 0 | 1 | 14 | 1 | i | 14
COc1cc(C(=O)Nc2cccc(-c3nc4cc(C)ccc4o3)c2)cc(OC)c1OC | -6 | 3 | -1 | 0.2 | i | 75*
COc1cc(CN2CCN(c3cccc(Cl)c3)CC2)cc(OC)c1OC | -2 | 46* | 88* | -0.87 | i | .
COc1ccc(C(=O)NC2CCN(C(=S)Nc3ccc(C)cc3)CC2)cc1 | -1 | 4 | -3 | 0.085 | i | 12
CCOC(=O)N1CCN(CC(=O)Nc2cccc(Br)c2)CC1 | . | 2 | -5 | -0.25 | i | 38
CC(C)Cc1nc2sc3c(c2c(=O)n1N)CC(C)(C)OC3 | 0 | . | . | -0.14 | . | 7
CCOc1ccc2oc(C(=O)NC(C)(C)CC)c(C)c2c1 | -2 | 2 | -3 | 0.051 | i | 34
O=S(=O)(Nc1nc2ccccc2nc1-[n+]1ccccc1)c1ccc(Cl)cc1 | -3 | 2 | 56* | 0.52 | i | 27
CC(C)c1ccc(/C=c2\sc3nc(-c4ccncc4)nn3c2=O)cc1 | -3 | 2 | -5 | -0.28 | i | 71*
N=c1n(CCN2CCCCC2)c2ccccc2n1CC(O)c1ccc(Cl)c(Cl)c1 (centres undefined) | 4 | 6 | 100* | -3.3 | + | -21
O=C(CSCc1c(F)cccc1Cl)Nc1cccnc1 | -1 | 1 | -3 | -0.68 | + | 1
COC(=O)COc1ccc(/C=N/NC(=O)c2ccc(N(Cc3ccccc3)S(C)(=O)=O)cc2)cc1 | 1 | 3 | 58* | -0.0021 | i | -21
Nc1ccc(C(O)(C(F)(F)F)C(F)(F)F)cc1 | . | 2 | -7 | -0.37 | i | 14
Cc1cc(C)c(C)c(S(=O)(=O)N2CCN(c3ccc(O)cc3)CC2)c1C | 0 | 5 | 55* | 0.0019 | i | 54
COc1ccc(C2/C=C\CN(C(=O)NC(C)C)CC(=O)N2Cc2ccc(F)cc2)cc1 (centres undefined) | -1 | . | . | 0.22 | . | 10
O=C(CN1CCN(Cc2ccc3c(c2)OCO3)CC1)Nc1ccc2c(c1)OCCO2 | -1 | 2 | 91* | -0.29 | i | -3
COc1ccc2c(c1)CCC(C)N2S(=O)(=O)c1ccc(C2CNC(=O)C2)cc1 (centres undefined) | 1 | 4 | 95* | 0.043 | i | 18
Cc1c(C(=O)Nc2ccc3c4c(cccc24)CC3)cccc1[N+](=O)[O-] | -2 | 22* | -2 | 1.7 | i | 17

Compound activity deposited in PubChem BioAssay by several laboratories.
